Experimental findings from publication PMC3791465 (Nature Communications, 2013) are described below.

In experiment [1] the test system is ERα / PHB2 chromatin-remodelling complexes. Nature of the experiment: Co-immunoprecipitation of chromatin-remodelling complexes in nuclear fractions. It is filed as cell-based, human. Conditions: MCF-7 and KPL-3C cells, 24 h, E2 present. In outline: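 Lysed in 0.1% NP-40 buffer, precleared with normal IgG/Protein G Sepharose 3 h at 4 °C, then incubated with anti-ERα or anti-PHB2 (5 μg) 12 h at 4 °C. Complexes captured on Protein G 1 h, washed three times, resolved by SDS–PAGE and immunoblotted.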

A further experiment has as its system Akt (S473). Kind of experiment: Immunoblot of Akt. It is filed as cell-based, human. Conditions: MCF-7 and KPL-3C cells, E2-stimulated. In outline:
(§1)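 Blots were run on nitrocellulose, blocked in 4% BlockAce for 1 h, probed with HRP secondary for 1 h and developed by ECL. Phospho-levels were quantified by densitometry. Representative of four independent experiments.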
A general note: A western blot detects proteins with antibodies after separation by electrophoresis.

The test system of a further experiment is p42/44 MAPK (T202/Y204). Kind of experiment: Immunoblot of p42/44 MAPK. The class given is cell-based, human. The note with it: MCF-7 and KPL-3C cells, E2-stimulated. In outline: as §1
Experiment [2] has as its system ERα (S104/S106, S118, S167, S305 and Y537). Nature of the experiment: Immunoblot of ERα phosphorylation. The class given is cell-based, human. Conditions: MCF-7 and KPL-3C cells, at least 24 h. The method, boiled down: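 Blots were on nitrocellulose with HRP secondary and ECL detection. Site-specific ERα phosphorylation was quantified by densitometry and expressed as fold over untreated cells at 0 h. Mean±s.e.m.; experiments were run more than three times in triplicate.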

In a further experiment the test system is MCF-7 cells. Kind of experiment: Cell cycle assay by flow cytometry, MCF-7. It is filed as cell-based, human. Conditions: MCF-7, 24 h. Background: In flow cytometry, cells or beads pass a laser one at a time.
Experiment [3] has as its system MCF-7 xenograft in BALB/c nude mice. Nature of the experiment: MCF-7 orthotopic xenograft tumour growth. The class given is in vivo, mouse. Conditions: daily 6 μg per day E2, MCF-7.
The subject of a further experiment is BIG3 expression. Nature of the experiment: BIG3 expression in MCF-7 cells. The class given is cell-based, human.
For experiment [4], the system named is ERE motif within intron 1 of the BIG3 gene. Kind of experiment: Luciferase assay, intronic ERE of BIG3. The note with it: MCF-7. The class given is cell-based, human.
Experiment [5] has as its system ERE within intron 1 of the BIG3 gene. Nature of the experiment: ChIP on intronic ERE of BIG3. It is filed as cell-based, human. Conditions: MCF-7.
The subject of experiment [6] is Akt, p42/44 MAPK and ERα phosphorylation. Nature of the experiment: Immunoblot of phosphorylation in TAM-R MCF-7 and T47D cells. The class given is cell-based, human. Conditions: tamoxifen alone or tamoxifen and E2. In outline: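 Proteins separated, blotted to nitrocellulose, blocked 1 h, probed, then HRP secondary 1 h and ECL. Akt, p42/44 MAPK and ERα phosphorylation quantified by densitometry; experiments repeated more than three times in triplicate.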

Each structure is given as a SMILES string.

With `C[C@]12CC[C@@H]3c4ccc(O)cc4CC[C@H]3[C@@H]1CC[C@@H]2O` [E2, 17-estradiol], the “SRC-1 binding/recruitment to ERα” value in experiment [1] is recorded as “recruited SRC-1 to ERα”. In addition, in the experiment with Akt (S473), the “Akt (S473) phosphorylation” value is “clearly increased in a time-dependent manner”. Also, the “p42/44 MAPK (T202/Y204) phosphorylation” value with p42/44 MAPK (T202/Y204) is recorded as “clearly increased in a time-dependent manner”. Further, the “ERα phosphorylation at five sites” value in [2] is on record as “clearly increased in response to E2 stimulation”. For the same compound, in the experiment on MCF-7 cells, the “apoptotic (sub-G1) cell population” value came to 0.17% and the “cell cycle distribution” value is listed as “population of cells in the G2/M phase increased”. Also, the “E2-induced tumour growth by E2 alone” value in [3] was “induced time-dependent growth of KPL-3C and MCF-7 tumours”. In the experiment on BIG3 expression, the “BIG3 expression after E2” value is on record as “significantly upregulated in MCF-7 cells in a time-dependent manner”. Moreover, in [4], the “luciferase activity, intronic ERE from BIG3” value is “robust luciferase activity”. Also, in experiment [5], the “recruitment to intronic ERE of BIG3” value is “recruitment of ERα and the co-activator SRC-1 was observed”.

For `CC/C(=C(\c1ccccc1)c1ccc(OCCN(C)C)cc1)c1ccccc1` [tamoxifen], in the experiment on MCF-7 cells, the “apoptotic (sub-G1) cell population” value came out at 0.91% and the “cell cycle distribution” value is “population in the G1 phase increased”. In addition, the “phosphorylation of Akt, p42/44 MAPK and ERα in TAM-R cells” value in [6] is “enhanced in response to tamoxifen alone”. In addition, the “BIG3 expression after tamoxifen” value with BIG3 expression (real-time PCR and immunoblot) was “significant reduction in BIG3 expression at both the transcriptional and protein levels in a dose-dependent manner”.
